The record followed here is the M2OR odorant receptor database.

Holding throughout (settings): stereoisomer not certain
The target in test [1] is T1, UniProt Q8VGC6.
T1 sequence (whole entry): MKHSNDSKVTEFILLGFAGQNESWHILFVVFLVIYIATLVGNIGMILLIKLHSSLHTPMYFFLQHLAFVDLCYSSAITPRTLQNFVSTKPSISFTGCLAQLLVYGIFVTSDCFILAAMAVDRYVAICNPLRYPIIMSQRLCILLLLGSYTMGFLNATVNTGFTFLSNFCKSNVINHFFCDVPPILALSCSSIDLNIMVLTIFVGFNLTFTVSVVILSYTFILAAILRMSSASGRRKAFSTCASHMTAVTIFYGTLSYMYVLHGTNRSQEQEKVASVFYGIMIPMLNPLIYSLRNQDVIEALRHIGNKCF
Put shortly: (§1)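 Assay methods differ from source to source, frequently being transient luciferase assays in mammalian cell lines. For each receptor–molecule pair, the label responsive (active) applies when the original authors judged the measured signal statistically different from baseline, and non-responsive (inactive) applies otherwise.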

Test [2] addresses T2, UniProt Q8VGD7.
T2 sequence (whole entry): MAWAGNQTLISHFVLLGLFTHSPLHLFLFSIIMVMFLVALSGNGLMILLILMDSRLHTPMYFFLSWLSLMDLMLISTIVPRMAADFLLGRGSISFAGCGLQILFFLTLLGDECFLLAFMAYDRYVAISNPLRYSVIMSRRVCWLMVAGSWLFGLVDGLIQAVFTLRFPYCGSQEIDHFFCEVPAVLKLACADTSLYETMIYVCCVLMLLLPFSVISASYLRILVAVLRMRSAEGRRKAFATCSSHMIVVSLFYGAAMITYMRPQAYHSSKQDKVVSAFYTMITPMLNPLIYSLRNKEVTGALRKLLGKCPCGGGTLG
Put shortly:
as §1

The target of test [3] is T3, UniProt Q8VGH1.
T3 sequence (whole entry): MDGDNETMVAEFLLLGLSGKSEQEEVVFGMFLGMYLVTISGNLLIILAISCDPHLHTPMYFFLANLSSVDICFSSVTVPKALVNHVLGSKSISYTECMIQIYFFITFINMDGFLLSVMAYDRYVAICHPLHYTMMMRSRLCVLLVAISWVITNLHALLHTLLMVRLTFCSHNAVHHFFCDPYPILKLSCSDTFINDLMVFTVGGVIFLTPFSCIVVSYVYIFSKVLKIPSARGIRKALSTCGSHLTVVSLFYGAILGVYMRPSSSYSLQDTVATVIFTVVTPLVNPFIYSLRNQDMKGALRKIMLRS
Put shortly: as §1

Test [4] concerns the target T4, UniProt Q8VGJ1.
T4 sequence (whole entry): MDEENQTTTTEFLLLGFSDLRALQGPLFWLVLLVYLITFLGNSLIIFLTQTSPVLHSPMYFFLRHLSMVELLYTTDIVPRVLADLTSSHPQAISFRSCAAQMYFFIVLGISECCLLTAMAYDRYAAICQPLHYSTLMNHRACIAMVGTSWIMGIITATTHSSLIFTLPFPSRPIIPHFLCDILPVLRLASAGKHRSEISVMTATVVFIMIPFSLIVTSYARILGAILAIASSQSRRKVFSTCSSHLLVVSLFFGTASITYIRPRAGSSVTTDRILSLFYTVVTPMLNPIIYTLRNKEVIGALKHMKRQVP
Put shortly:
as §1

The target in test [5] is T5, UniProt Q8VGJ3.
T5 sequence (whole entry): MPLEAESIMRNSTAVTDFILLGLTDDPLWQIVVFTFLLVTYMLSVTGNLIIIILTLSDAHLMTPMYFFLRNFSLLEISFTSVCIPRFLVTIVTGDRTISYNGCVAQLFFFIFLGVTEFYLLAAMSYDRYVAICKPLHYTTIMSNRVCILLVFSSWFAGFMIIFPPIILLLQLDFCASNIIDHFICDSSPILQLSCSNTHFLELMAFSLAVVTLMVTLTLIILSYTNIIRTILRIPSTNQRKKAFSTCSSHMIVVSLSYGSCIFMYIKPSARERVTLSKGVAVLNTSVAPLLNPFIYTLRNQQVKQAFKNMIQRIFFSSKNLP
Put shortly:
as §1

The target in test [6] is T6, UniProt Q8VGJ5.
T6 sequence (whole entry): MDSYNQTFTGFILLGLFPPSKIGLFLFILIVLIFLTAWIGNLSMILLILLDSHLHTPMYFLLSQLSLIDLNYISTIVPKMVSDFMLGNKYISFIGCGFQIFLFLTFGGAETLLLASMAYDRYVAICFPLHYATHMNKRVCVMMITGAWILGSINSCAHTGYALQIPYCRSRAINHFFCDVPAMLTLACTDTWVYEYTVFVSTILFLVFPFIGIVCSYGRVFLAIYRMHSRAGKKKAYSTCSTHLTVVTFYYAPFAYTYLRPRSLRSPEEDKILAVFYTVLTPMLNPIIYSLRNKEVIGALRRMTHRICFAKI
Put shortly: as §1

Test [7] deals with T7, UniProt Q8VGL0.
T7 sequence (whole entry): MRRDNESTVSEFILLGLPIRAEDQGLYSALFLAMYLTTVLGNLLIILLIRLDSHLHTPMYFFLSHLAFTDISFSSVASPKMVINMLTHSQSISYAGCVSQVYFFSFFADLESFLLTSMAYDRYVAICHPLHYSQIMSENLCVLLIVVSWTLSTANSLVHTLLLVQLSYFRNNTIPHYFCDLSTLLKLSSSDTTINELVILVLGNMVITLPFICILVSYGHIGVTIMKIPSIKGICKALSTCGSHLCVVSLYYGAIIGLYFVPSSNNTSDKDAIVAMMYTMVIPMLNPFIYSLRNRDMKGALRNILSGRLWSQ
Put shortly:
as §1

In test [8] the target is T8, UniProt Q8VGL7.
T8 sequence (whole entry): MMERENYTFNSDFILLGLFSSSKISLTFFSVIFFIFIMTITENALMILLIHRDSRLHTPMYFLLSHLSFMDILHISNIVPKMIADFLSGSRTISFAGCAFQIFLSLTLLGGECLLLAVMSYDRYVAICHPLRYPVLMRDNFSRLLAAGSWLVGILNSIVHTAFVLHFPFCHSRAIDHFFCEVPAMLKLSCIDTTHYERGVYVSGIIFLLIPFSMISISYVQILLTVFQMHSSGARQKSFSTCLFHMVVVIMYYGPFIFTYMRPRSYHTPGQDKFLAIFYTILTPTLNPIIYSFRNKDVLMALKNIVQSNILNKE
Put shortly: as §1

The target in test [9] is T9, UniProt Q8VGM2.
T9 sequence (whole entry): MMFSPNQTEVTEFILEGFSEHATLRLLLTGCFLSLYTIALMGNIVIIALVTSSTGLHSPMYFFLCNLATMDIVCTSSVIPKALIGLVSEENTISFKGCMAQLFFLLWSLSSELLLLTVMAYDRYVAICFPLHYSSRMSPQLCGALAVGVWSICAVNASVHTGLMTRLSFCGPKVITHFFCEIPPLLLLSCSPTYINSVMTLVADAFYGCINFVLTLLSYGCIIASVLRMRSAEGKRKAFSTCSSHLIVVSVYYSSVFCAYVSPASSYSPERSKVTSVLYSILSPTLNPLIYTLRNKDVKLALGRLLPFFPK
Put shortly: as §1

Test [10] concerns the target T10, UniProt Q8VGP6.
T10 sequence (whole entry): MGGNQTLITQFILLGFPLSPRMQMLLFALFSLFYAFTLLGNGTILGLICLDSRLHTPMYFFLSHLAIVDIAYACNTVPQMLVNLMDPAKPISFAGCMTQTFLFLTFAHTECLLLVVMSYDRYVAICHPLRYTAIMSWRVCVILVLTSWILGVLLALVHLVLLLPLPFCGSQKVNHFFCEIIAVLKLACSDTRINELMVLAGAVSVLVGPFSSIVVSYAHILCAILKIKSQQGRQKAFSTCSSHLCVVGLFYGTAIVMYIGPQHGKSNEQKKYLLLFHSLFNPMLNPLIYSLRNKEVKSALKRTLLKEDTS
Put shortly: as §1

The target of test [11] is T11, UniProt Q8VGQ3.
T11 sequence (whole entry): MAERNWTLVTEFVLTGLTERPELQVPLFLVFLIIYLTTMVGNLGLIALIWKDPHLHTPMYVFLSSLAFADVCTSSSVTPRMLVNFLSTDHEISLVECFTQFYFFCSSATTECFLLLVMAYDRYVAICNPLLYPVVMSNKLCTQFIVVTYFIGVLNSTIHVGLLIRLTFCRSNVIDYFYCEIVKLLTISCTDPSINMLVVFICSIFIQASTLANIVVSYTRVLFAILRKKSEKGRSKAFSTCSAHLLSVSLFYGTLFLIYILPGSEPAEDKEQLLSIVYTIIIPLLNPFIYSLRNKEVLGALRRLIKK
Put shortly: as §1

Test [12] addresses T12, UniProt Q8VGT4.
T12 sequence (whole entry): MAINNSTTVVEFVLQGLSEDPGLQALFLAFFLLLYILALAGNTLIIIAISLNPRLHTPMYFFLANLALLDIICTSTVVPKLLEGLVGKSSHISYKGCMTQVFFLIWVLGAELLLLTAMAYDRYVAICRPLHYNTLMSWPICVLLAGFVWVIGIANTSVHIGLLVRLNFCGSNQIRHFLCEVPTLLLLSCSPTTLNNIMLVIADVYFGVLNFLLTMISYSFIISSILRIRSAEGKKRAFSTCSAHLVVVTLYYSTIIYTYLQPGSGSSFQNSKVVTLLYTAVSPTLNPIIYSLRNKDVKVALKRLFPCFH
Put shortly: as §1

Test [13] has as its target T13, UniProt Q8VGU3.
T13 sequence (whole entry): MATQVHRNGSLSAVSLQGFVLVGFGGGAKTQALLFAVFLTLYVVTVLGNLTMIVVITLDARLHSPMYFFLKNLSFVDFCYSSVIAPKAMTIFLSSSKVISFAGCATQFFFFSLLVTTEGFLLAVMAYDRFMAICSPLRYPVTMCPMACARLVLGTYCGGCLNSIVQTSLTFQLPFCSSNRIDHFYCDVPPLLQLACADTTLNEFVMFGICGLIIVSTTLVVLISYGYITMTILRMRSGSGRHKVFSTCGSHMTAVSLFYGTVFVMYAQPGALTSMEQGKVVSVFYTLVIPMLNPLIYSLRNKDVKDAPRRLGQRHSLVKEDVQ
Put shortly: as §1

The target in test [14] is T14, UniProt Q8VGV1.
T14 sequence (whole entry): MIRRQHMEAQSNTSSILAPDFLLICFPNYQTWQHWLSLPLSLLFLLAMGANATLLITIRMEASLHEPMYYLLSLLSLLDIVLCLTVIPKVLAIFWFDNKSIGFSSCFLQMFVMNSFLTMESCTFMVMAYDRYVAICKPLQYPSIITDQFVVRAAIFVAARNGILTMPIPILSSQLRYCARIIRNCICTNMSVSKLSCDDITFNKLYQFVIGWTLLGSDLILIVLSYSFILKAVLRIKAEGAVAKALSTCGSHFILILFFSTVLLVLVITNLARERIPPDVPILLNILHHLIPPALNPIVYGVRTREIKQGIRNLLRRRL
Put shortly: as §1

In test [15] the target is T15, UniProt Q8VGV7.
T15 sequence (whole entry): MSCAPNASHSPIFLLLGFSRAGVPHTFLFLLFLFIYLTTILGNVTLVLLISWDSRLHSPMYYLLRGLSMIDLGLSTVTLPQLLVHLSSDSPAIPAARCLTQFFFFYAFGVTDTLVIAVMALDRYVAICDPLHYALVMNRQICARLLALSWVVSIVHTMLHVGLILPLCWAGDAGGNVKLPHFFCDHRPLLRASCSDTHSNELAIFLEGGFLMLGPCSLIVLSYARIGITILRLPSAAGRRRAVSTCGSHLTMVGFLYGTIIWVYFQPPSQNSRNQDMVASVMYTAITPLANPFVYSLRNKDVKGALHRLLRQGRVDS
Put shortly:
as §1

Test [16] deals with T16, UniProt Q8VGX3.
T16 sequence (whole entry): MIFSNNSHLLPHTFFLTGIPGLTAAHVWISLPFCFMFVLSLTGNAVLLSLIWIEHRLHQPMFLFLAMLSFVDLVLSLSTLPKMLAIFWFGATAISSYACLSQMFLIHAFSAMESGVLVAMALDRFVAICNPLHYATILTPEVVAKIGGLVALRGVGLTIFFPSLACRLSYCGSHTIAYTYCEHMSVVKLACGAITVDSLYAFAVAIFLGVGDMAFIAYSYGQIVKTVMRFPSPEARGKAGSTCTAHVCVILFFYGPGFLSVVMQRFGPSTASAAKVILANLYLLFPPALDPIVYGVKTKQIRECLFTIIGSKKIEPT
Put shortly:
as §1

Test [17] concerns the target T17, UniProt Q8VGX5.
T17 sequence (whole entry): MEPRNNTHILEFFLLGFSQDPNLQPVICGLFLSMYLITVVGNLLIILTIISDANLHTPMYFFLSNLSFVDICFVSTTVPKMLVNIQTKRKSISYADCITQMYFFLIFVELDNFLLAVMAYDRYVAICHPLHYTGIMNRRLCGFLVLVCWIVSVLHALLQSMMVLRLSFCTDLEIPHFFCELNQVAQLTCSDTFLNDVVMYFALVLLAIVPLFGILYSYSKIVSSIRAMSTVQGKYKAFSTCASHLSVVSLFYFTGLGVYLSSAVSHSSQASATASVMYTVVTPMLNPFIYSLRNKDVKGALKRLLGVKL
Put shortly:
as §1

In the case of `COc1cc(C(=O)O)ccc1O`, the “odorant receptor agonist call” value in test [1], in test [2], in [3], in test [4], in test [5] and in test [6] was “inactive” each time. The “odorant receptor agonist call” value in [7], in test [8], in test [9], in test [10], in [11] and in test [12] was “inactive” throughout. In addition, the “odorant receptor agonist call” value in [13], in test [14], in test [15], in test [16] and in test [17] was “inactive” in each case.

As for `C=C(C)C1CCC(C)C(=O)C1` (centres undefined), the “odorant receptor agonist call” value in test [1], in test [6], in test [7], in test [11] and in test [17] was “active” throughout. Also, the “odorant receptor agonist call” value in test [2], in test [3], in test [4], in test [5], in test [8] and in [9] was “inactive” throughout. The “odorant receptor agonist call” value in test [10], in test [12], in test [13], in test [14], in test [15] and in test [16] was “inactive” in each case.

Turning to `CCC(C(=O)O)c1ccccc1` (centres undefined), the “odorant receptor agonist call” value in test [1], in [2], in [3], in test [4], in [6] and in [7] was “inactive” in each case. Besides, the “odorant receptor agonist call” value in test [8], in [9], in test [10], in [11], in [12] and in test [14] was “inactive” in each case. For the same compound, the “odorant receptor agonist call” value in [17] was “inactive”.

As to `CCCCCC(=O)CC`, the “odorant receptor agonist call” value in test [1] and in test [6] was “active” throughout. For the same compound, the “odorant receptor agonist call” value in test [2], in test [3], in [4], in [5], in [7] and in [8] was “inactive” throughout. The “odorant receptor agonist call” value in [9], in test [10], in test [11], in [12], in [13] and in test [14] was “inactive” each time. The “odorant receptor agonist call” value in test [15], in [16] and in [17] was “inactive” throughout.
